Data reported in ChEMBL document CHEMBL4229446, “Development of Novel Monoamine Oxidase-B (MAO-B) Inhibitors with Reduced Blood-Brain Barrier Permeability for the Potential Management of Noncentral Nervous System (CNS) Diseases” (J Med Chem, 2018).

Assays:
[1] = target: T1, Amine oxidase [flavin-containing] B (Homo sapiens, UniProt P27338); experiment: Inhibition of human recombinant MAO-B expressed in baculovirus infected BTI-TN-5B1-4 insect cells using benzylamine as substrate preincubated for 1 hr followed by substrate addition and measured after 30 mins by resazurin dye-based fluorescence assay; type: cell-based
T1 sequence (P27338 whole entry): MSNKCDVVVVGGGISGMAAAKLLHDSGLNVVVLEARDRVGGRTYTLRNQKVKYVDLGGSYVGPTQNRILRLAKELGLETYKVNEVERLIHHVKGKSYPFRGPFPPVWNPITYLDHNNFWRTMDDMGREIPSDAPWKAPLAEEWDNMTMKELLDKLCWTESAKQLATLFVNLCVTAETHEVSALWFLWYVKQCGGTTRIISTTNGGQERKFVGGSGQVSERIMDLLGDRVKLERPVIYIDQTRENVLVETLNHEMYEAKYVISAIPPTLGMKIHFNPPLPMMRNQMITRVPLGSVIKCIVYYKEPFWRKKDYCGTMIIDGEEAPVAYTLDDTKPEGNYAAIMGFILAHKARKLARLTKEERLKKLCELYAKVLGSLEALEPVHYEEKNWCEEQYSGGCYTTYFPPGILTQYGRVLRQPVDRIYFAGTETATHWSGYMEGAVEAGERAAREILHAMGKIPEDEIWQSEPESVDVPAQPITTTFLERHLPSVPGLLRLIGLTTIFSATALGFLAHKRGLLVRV

[2] = target: T2, Amine oxidase [flavin-containing] A (Homo sapiens, UniProt P21397); experiment: Inhibition of human recombinant MAO-A expressed in baculovirus infected BTI-TN-5B1-4 insect cells using tyramine as substrate preincubated for 1 hr followed by substrate addition and measured after 30 mins by resazurin dye-based fluorescence assay
T2 sequence (P21397 whole entry): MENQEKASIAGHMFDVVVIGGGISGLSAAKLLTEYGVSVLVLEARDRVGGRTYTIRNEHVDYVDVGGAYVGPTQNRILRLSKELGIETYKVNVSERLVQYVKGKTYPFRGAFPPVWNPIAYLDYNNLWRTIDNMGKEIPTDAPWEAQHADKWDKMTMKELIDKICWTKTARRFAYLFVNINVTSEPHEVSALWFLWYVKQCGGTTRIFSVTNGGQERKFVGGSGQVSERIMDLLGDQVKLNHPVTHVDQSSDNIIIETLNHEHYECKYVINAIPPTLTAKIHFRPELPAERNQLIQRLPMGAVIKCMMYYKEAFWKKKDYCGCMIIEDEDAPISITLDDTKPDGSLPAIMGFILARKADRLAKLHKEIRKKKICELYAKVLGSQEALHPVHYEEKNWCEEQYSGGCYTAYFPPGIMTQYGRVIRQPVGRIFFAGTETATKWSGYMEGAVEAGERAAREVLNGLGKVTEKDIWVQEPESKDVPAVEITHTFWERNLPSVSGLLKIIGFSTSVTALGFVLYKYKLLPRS

[3] = tested on: Mus musculus; experiment: Acute toxicity in C57BL/6 mouse assessed as abnormal clinical signs at […], po administered as single dose measured after 24 hrs post-injection; type: organism-based; details: in vivo
[4] = Tmax in C57BL/6 mouse plasma at 20 mg/kg, iv administered as single dose measured 24 hrs by UPLC-MS/MS analysis; type: ADME, organism-based
Procedure, shortened: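 Plasma cleaned by protein precipitation with phospholipid removal, then UPLC-MS/MS in MRM mode. Tmax obtained by noncompartmental analysis.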

[5] = Efflux ratio of apparent permeability in MDCK-WT cells at 10 uM after 1 hr in absence of P-gp inhibitor verapamil by UPLC-MS/MS analysis; details: dog
[6] = Tmax in C57BL/6 mouse brain at 20 mg/kg, iv administered as single dose measured 24 hrs by UPLC-MS/MS analysis; type: ADME, organism-based
Procedure, shortened: (§1)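 21 animals dosed at 0 min, 3 sacrificed at each of 0, 5, 15, 30 min, 1, 4 and 24 h. Plasma was extracted by protein precipitation with phospholipid removal. Brain was weighed, bead-homogenised in 50 mM ammonium formate and extracted in acidified organic solvent. Quantified by UPLC-MS/MS (MRM). Brain ng/g taken as ng/mL. Parameters came from noncompartmental analysis. Kp = AUClast brain/plasma.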

[7] = AUClast in C57BL/6 mouse brain at 20 mg/kg, iv administered as single dose measured 24 hrs by UPLC-MS/MS analysis; type: ADME, organism-based; parameters: dose 20 mg/kg, time 0 - last, route intravenous; procedure, shortened: as §1
[8] = tested on: P-gp (MDR1); experiment: Efflux ratio of apparent permeability in MDCK2-MDR1 cells at 10 uM after 1 hr in absence of P-gp inhibitor verapamil by UPLC-MS/MS analysis; type: ADME, cell-based, Canis lupus familiaris; details: dog, MDCK-MDR1
Procedure, shortened: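 MDCK-WT (MEM-α/10% FBS) or MDCK-MDR1 II (DMEM/10% FBS) cells were grown 3 days on 12-well transwells. Integrity was checked by TEER and 100 μM Lucifer yellow. Cells were washed in HBSS/10 mM HEPES. Compound at 10 μM was added apically or basally, in triplicate, ±100 μM verapamil. Receiver sampled at 1 h by UPLC-MS/MS. Efflux ratio = Papp B→A / Papp A→B.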

[9] = Metabolic stability in human liver microsomes assessed as parent compound remaining at 1 uM after 60 mins by UPLC-MS/MS analysis; type: ADME, microsome; details: liver microsomes, read-out: Stability
Procedure, shortened: (§2)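 Compound at 1 μM with 0.5 mg/mL mouse or human liver microsomes in 100 mM potassium phosphate pH 7.4, 3.3 mM MgCl2, 1 mM NADPH, at 37 °C. Started with NADPH; minus-NADPH control run. Stopped at 0, 5, 15, 30, 45 and 60 min with acetonitrile/formic acid plus internal standard. Parent remaining by UPLC-MS/MS, in triplicate.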

[10] = tested on: Mus musculus; experiment: Acute toxicity in C57BL/6 mouse assessed as abnormal clinical signs at […], iv administered as single dose measured after 24 hrs post-injection; type: organism-based; details: in vivo
[11] = Metabolic stability in mouse liver microsomes assessed as parent compound remaining at 1 uM after 60 mins in presence of NADPH by UPLC-MS/MS analysis; type: ADME, microsome; details: read-out: Stability; procedure, shortened: as §2
[12] = Metabolic stability in mouse plasma assessed as parent compound remaining at 5 uM after 4 hrs by UPLC-MS/MS analysis; type: ADME, cell-free; details: read-out: Stability
Procedure, shortened: (§3)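 Compound at 5 μM was incubated in mouse or human plasma at 37 °C with shaking. Sampled at 0, 5, 15, 30, 60, 120 and 240 min and stopped with ice-cold acetonitrile/0.1% formic acid containing internal standard. Supernatants analysed by UPLC-MS/MS for parent remaining. Run in triplicate.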

[13] = AUClast in C57BL/6 mouse plasma at 20 mg/kg, iv administered as single dose measured 24 hrs by UPLC-MS/MS analysis; type: ADME, organism-based; parameters: dose 20 mg/kg, route intravenous, time 0 - last; procedure, shortened: as §1
[14] = Cmax in C57BL/6 mouse plasma at 20 mg/kg, iv administered as single dose measured 24 hrs by UPLC-MS/MS analysis; type: ADME, organism-based; parameters: dose 20 mg/kg, route intravenous; procedure, shortened: as §1
[15] = Apparent half-life of the terminal disposition phase in C57BL/6 mouse plasma at 20 mg/kg, iv administered as single dose measured 24 hrs by UPLC-MS/MS analysis; type: ADME, organism-based; details: read-out: t1/2 lambda z (converted); procedure, shortened: as §1
[16] = Metabolic stability in cryopreserved mouse hepatocytes assessed as parent compound remaining at 1 uM after 60 mins by UPLC-MS/MS analysis; type: ADME, cell-based, Hepatocyte; details: read-out: Stability
[17] = Metabolic stability in human plasma assessed as parent compound remaining at 5 uM after 4 hrs by UPLC-MS/MS analysis; type: ADME, cell-free; details: read-out: Stability; procedure, shortened: as §3
[18] = Cmax in C57BL/6 mouse brain at 20 mg/kg, iv administered as single dose measured 24 hrs by UPLC-MS/MS analysis; type: ADME, organism-based; parameters: dose 20 mg/kg, route intravenous; procedure, shortened: as §1
[19] = tested on: Mus musculus; experiment: Acute toxicity in C57BL/6 mouse assessed as abnormal clinical signs at […], sc administered as single dose measured after 24 hrs post-injection; type: organism-based; details: in vivo
[20] = Ratio of AUClast in brain to plasma in C57BL/6 mouse at 20 mg/kg, iv administered as single dose measured 24 hrs by UPLC-MS/MS analysis; type: ADME, organism-based; procedure, shortened: as §1

SMILES | IC50 [1] | IC50 [2] | other results
C[C@H](Cc1ccc(OCc2ccncc2)cc1)N(C)CC(=O)O | 22 µM | > 50 µM | 
C[C@H](Cc1ccc(OCc2ccccc2)cc1)N(C)CC(=O)O | 0.894 µM | > 50 µM | 
C[C@H](Cc1ccc(OCc2cc(Cl)ccc2Cl)cc1)N(C)CC(=O)O | 1.38 µM | > 50 µM | 
C[C@H](Cc1ccc(OCc2cccc(C#N)c2)cc1)N(C)CC(=O)O | 21.3 µM | > 50 µM | 
C[C@H](Cc1ccc(OCc2ccccc2Cl)cc1)N(C)CC(=O)O | 0.713 µM | > 50 µM | 
C#CCN(C)[C@H](C)Cc1ccc(OCc2ccccc2)cc1 | 0.005 µM | 0.161 µM | 
C[C@H](Cc1ccc(OCc2cccc(Cl)c2)cc1)N(C)CC(=O)O | 0.264 µM | > 50 µM | Activity [3]: Non-Toxic; Tmax [4]: 5 min; efflux ratio at 1 h, 10 µM [5]: 1.23; Tmax [6]: 1 h; AUC(0-t) at 24 h [7]: 2280 ng·h/mL; efflux ratio at 1 h, 10 µM [8]: 1.75; remaining at 1 h, 1 µM [9]: ≥ 90%; Activity [10]: Non-Toxic; remaining at 1 h, 1 µM [11]: 87.3%; remaining at 4 h, 5 µM [12]: ≥ 75%; AUC(0-t) at 24 h [13]: 112000 ng·h/mL; Cmax [14]: 16600 ng/mL; half-life [15]: 4.51 h; remaining at 1 h, 1 µM [16]: ≥ 90%; remaining at 4 h, 5 µM [17]: ≥ 75%; Cmax [18]: 648 ng/mL; Activity [19]: Non-Toxic; Kp at 24 h [20]: 0.02
C[C@H](Cc1ccc(OCc2cccc(F)c2)cc1)N(C)CC(=O)O | 0.869 µM | > 50 µM | 
COC(=O)c1ccc(COc2ccc(C[C@@H](C)N(C)CC(=O)O)cc2)cc1 |  | > 50 µM | 
COC(=O)[C@H](Cc1ccc(OCc2ccccc2)cc1)N(C)CC(=O)O | 7.93 µM | > 50 µM | 
C[C@H](Cc1ccc(OCc2cc(F)cc(F)c2)cc1)N(C)CC(=O)O | 0.911 µM | > 50 µM | 
CN(CC(=O)O)[C@H](CO)Cc1ccc(OCc2ccccc2)cc1 | 1.01 µM | > 50 µM | 
C[C@H](Cc1ccc(OCc2ccccc2C#N)cc1)N(C)CC(=O)O | 14.1 µM | > 50 µM | 
